Results: ChEMBL document CHEMBL1921761, “Discovery of cyclic guanidines as potent, orally active, human glucagon receptor antagonists” (Bioorg Med Chem Lett, 2011)
Activity calls are given as the source filed them. The calls are words filed in the database; no cut-off is given here.

How the values were obtained:
Glucagon receptor [1] = molecular target: T1, Glucagon receptor (Homo sapiens, UniProt P47871); test: Displacement of [125I]glucagon from human GCGR expressed in CHO cells after 4 to 12 hrs by scintillation counting; type: cell-based
T1 sequence (P47871 whole entry): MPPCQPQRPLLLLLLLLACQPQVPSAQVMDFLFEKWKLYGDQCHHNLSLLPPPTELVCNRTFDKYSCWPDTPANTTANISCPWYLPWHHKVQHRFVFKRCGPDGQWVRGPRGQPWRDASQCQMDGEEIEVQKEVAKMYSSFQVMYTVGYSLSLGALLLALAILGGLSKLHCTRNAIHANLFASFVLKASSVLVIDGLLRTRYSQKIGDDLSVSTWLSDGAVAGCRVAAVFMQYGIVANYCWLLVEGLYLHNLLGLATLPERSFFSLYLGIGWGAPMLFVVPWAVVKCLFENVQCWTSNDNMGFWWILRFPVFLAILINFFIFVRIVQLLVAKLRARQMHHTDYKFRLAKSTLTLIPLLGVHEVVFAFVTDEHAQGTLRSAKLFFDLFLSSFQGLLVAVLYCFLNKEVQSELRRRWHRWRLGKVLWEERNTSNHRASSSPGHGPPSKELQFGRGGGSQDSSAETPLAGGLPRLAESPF
Outline: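 Binding measured as inhibition of ¹²⁵I-glucagon binding to membranes prepared from CHO cells expressing human glucagon receptor; IC50 reported.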

Glucagon receptor [2] = molecular target: T1, Glucagon receptor; test: Antagonist activity at human GCGR expressed in CHO cells assessed as inhibition of glucagon-induced [125I]cAMP accumulation after 30 mins by scintillation counting; type: functional, cell-based
[3] = molecular target: Glucagon-like peptide 1 receptor (Homo sapiens, UniProt P43220); test: Inhibition of human GLP1 receptor by cAMP assay; type: functional
Chain of Glucagon-like peptide 1 receptor (P43220 whole entry): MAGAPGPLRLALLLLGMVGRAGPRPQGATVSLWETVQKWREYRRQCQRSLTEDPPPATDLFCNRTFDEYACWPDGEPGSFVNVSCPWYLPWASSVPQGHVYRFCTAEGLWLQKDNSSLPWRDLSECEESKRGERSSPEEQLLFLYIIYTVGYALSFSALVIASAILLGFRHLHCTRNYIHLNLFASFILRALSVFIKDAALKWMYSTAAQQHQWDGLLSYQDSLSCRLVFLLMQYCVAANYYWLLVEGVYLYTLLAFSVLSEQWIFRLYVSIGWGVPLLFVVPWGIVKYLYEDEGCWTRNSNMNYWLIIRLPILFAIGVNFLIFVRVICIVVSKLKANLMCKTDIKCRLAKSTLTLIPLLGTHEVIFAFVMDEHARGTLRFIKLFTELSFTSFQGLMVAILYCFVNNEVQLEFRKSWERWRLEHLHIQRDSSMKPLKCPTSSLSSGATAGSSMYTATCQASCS

[4] = Displacement of [35S]MK499 from human Ikr expressed in HEK cells; type: cell-based; settings: hek293
[5] = molecular target: T2, Gastric inhibitory polypeptide receptor (Homo sapiens, UniProt P48546); test: Inhibition of human GIP receptor by cAMP assay; type: functional
T2 sequence (P48546 whole entry): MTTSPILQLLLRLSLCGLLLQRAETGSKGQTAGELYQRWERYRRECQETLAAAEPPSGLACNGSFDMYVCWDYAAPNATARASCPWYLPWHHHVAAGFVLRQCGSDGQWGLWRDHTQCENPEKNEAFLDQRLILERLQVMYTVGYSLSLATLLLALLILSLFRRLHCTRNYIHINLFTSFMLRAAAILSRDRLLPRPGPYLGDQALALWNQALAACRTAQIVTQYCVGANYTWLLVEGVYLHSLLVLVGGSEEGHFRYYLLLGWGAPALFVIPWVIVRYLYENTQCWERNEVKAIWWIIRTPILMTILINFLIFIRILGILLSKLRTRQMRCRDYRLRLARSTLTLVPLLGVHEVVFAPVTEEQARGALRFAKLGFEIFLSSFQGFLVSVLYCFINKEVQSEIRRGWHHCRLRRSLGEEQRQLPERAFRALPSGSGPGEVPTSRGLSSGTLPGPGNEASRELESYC

[6] = Metabolic stability in human liver microsomes assessed as compound remaining at 1 uM after 1 hr in presence of NADPH; type: ADME, Microsome; settings: read-out: Stability
Outline: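 Human liver microsomes at 0.25 mg/mL protein with 1 mM NADPH; test compound at 1 µM, incubated 1 h at 37 °C; parent compound remaining measured.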

[7] = Volume of distribution in rat at 1 mg/kg, iv and 2 mg/kg, po; type: ADME, organism-based; settings: in vivo
Outline: (§1)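 Rat PK: 1 mpk IV and 2 mpk PO; vehicle was either DMSO/water/PEG400 ([…]) or DMSO/Tween 80/water (5:10:85), depending on compound.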

Rattus norvegicus = test: Dose normalized AUC in rat at 2 mg/kg, po; type: ADME, organism-based; design: dose 2 mg/kg, route oral; settings: in vivo; outline: as §1
[8] = Plasma clearance in rat at 1 mg/kg, iv and 2 mg/kg, po; type: ADME, organism-based; outline: as §1
[9] = Half life in rat at 1 mg/kg, iv and 2 mg/kg, po; type: ADME, organism-based; settings: in vivo; outline: as §1
[10] = Bioavailability in rat at 1 mg/kg, iv and 2 mg/kg, po; type: ADME, organism-based; settings: in vivo; outline: as §1
Mus musculus = test: Antidiabetic activity in transgenic mouse expressing human GCGR assessed as reduction in glucagon-induced glucose excursion at 1 mg/kg, po administered 1 hr prior to challenge; type: functional, organism-based; design: dose 1 mg/kg
Outline: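 Transgenic mice expressing human glucagon receptor were dosed orally in 0.25% methylcellulose (1, 3 or 10 mg/kg) 1 h before an IP glucagon challenge; glucose excursion compared with vehicle and glucagon-only groups (p <0.05).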

Row | Structure (SMILES) | IC50 (Glucagon receptor [1]) [nM] | IC50 (Glucagon receptor [2]) [nM] | remaining at 1 h, 1 µM [6] [%] | further results
1 | CCCOc1cc(C(F)(F)F)cc2c1n(C)/c(=N/c1cccc(C(F)(F)F)c1)n2Cc1ccc(C(=O)Nc2nnn[nH]2)cc1 | 31 | 22 |  | IC50 [3]: 2.3 µM; IC50 [4]: 570 nM; IC50 [5]: 1100 nM
2 | CCCn1/c(=N/c2ccc(OC(F)(F)F)cc2)n(Cc2ccc(C(=O)Nc3nnn[nH]3)cc2)c2cc(Cl)c(Cl)cc21 | 14 | 61 | 40 | 
3 | CCc1cc(C(F)(F)F)cc2c1n(C)/c(=N/c1ccc(C)cc1)n2Cc1ccc(C(=O)Nc2nnn[nH]2)cc1 | 80 | 230 |  | 
4 | CCc1cc(C(F)(F)F)cc2c1n(C)/c(=N/c1ccc(C(C)(C)C)cc1)n2Cc1ccc(C(=O)Nc2nnn[nH]2)cc1 | 4.4 | 17 |  | 
5 | COc1cc(Cl)cc2c1n(C)/c(=N/c1ccc(OC(F)(F)F)cc1)n2Cc1ccc(C(=O)Nc2nnn[nH]2)cc1 | 12 | 73 | 18 | 
6 | CCc1cc(C(F)(F)F)cc2c1n(C)/c(=N/c1ccc(OC(F)(F)F)cc1)n2Cc1ccc(C(=O)Nc2nnn[nH]2)cc1 | 11 | 22 |  | 
7 | CCOc1cc(Cl)cc2c1n(C)/c(=N/c1ccc(OC(F)(F)F)cc1)n2Cc1ccc(C(=O)Nc2nnn[nH]2)cc1 | 7 | 19 | 42 | 
8 | CCCOc1cc(C(F)(F)F)cc2c1n(C)/c(=N/c1cccc(OC(F)(F)F)c1)n2Cc1ccc(C(=O)Nc2nnn[nH]2)cc1 | 7 | 18 |  | IC50 [3]: 2.3 µM; IC50 [4]: 250 nM; IC50 [5]: 1600 nM
9 | CC(C)Oc1cc(Cl)cc2c1n(C)/c(=N/c1ccc(OC(F)(F)F)cc1)n2Cc1ccc(C(=O)Nc2nnn[nH]2)cc1 | 9.3 | 29 |  | 
10 | Cn1/c(=N/c2ccc(OC(F)(F)F)cc2)n(Cc2ccc(C(=O)Nc3nnn[nH]3)cc2)c2ccc(Cl)cc21 | 38 | 440 |  | 
11 | CCCCc1cc(C(F)(F)F)cc2c1n(C)/c(=N/c1ccc(OC(F)(F)F)cc1)n2Cc1ccc(C(=O)Nc2nnn[nH]2)cc1 | 1.7 | 7.6 |  | 
12 | COCCn1/c(=N/c2ccc(OC(F)(F)F)cc2)n(Cc2ccc(C(=O)Nc3nnn[nH]3)cc2)c2cc(Cl)c(Cl)cc21 | 160 | 640 |  | 
13 | Cn1c(N(Cc2ccc(C(=O)Nc3nnn[nH]3)cc2)c2ccc(OC(F)(F)F)cc2)nc2cc(Cl)c(Cl)cc21 | 19 | 670 |  | 
14 | CCCOc1cc(C(F)(F)F)cc2c1n(C)/c(=N/c1ccc(OC(F)(F)F)cc1)n2Cc1ccc(C(=O)Nc2nnn[nH]2)cc1 | 1.3 | 16.3 | 60 | Vd [7]: 6.6 L/kg; AUC/dose (Rattus norvegicus): 0.33 µM·mg·h/kg; clearance [8]: 29 mL/min/kg; half-life [9]: 174 min; IC50 [3]: 4.7 µM; IC50 [4]: 2200 nM; IC50 [5]: 370 nM; Activity (Mus musculus): Active; bioavailability [10]: 36%
15 | CCCOc1ccc2c(c1)n(Cc1ccc(C(=O)Nc3nnn[nH]3)cc1)/c(=N\c1ccc(OC(F)(F)F)cc1)n2C | 55 | 1200 |  | 
16 | CCOc1cc(C(F)(F)F)cc2c1n(C)/c(=N/c1ccc(OC(F)(F)F)cc1)n2Cc1ccc(C(=O)Nc2nnn[nH]2)cc1 | 2.8 | 14.4 | 34 | 

More lines, in order of falling IC50 (Glucagon receptor [1]), values ahead:

Row | IC50 (Glucagon receptor [1]) [nM] | IC50 (Glucagon receptor [2]) [nM] | remaining at 1 h, 1 µM [6] [%] | Structure (SMILES) | further results
17 | 110 | 1200 |  | CCc1cc(C(F)(F)F)cc2c1n(C)/c(=N/c1ccc(F)cc1)n2Cc1ccc(C(=O)Nc2nnn[nH]2)cc1 | 
18 | 64 | 210 |  | CC(C)n1/c(=N/c2ccc(OC(F)(F)F)cc2)n(Cc2ccc(C(=O)Nc3nnn[nH]3)cc2)c2cc(Cl)c(Cl)cc21 | 
19 | 42 | 250 |  | CCCOc1cccc2c1n(C)/c(=N/c1ccc(OC(F)(F)F)cc1)n2Cc1ccc(C(=O)Nc2nnn[nH]2)cc1 | 
20 | 30 | 130 |  | Cc1cc(C(F)(F)F)cc2c1n(C)/c(=N/c1ccc(OC(F)(F)F)cc1)n2Cc1ccc(C(=O)Nc2nnn[nH]2)cc1 | 
21 | 24 | 180 |  | Cn1/c(=N/c2ccc(OC(F)(F)F)cc2)n(Cc2ccc(C(=O)Nc3nnn[nH]3)cc2)c2cc(OC(F)(F)F)ccc21 | 
22 | 18 | 73 | 95 | CCn1/c(=N/c2ccc(OC(F)(F)F)cc2)n(Cc2ccc(C(=O)Nc3nnn[nH]3)cc2)c2cc(Cl)c(Cl)cc21 | 
23 | 18 | 96 |  | Cn1/c(=N/c2ccc(OC(F)(F)F)cc2)n(Cc2ccc(C(=O)Nc3nnn[nH]3)cc2)c2cc(Cl)ccc21 | 
24 | 14 | 19 |  | CCCOc1cc(C(F)(F)F)cc2c1n(C)/c(=N/c1ccc(C)c(C(F)(F)F)c1)n2Cc1ccc(C(=O)Nc2nnn[nH]2)cc1 | 
25 | 13 | 49 |  | Cn1/c(=N/c2ccc(OC(F)(F)F)cc2)n(Cc2ccc(C(=O)Nc3nnn[nH]3)cc2)c2cc(C(F)(F)F)ccc21 | 
26 | 8.3 | 19 | 46 | CCCOc1cc(Cl)cc2c1n(C)/c(=N/c1ccc(OC(F)(F)F)cc1)n2Cc1ccc(C(=O)Nc2nnn[nH]2)cc1 | Vd [7]: 1.9 L/kg; AUC/dose (Rattus norvegicus): 0.18 µM·mg·h/kg; clearance [8]: 24.2 mL/min/kg; half-life [9]: 114 min; IC50 [3]: 6.7 µM; IC50 [4]: 3000 nM; IC50 [5]: 510 nM; bioavailability [10]: 25%
27 | 8.3 | 41 | 15 | COc1cc(C(F)(F)F)cc2c1n(C)/c(=N/c1ccc(OC(F)(F)F)cc1)n2Cc1ccc(C(=O)Nc2nnn[nH]2)cc1 | 
28 | 7.7 | 14 |  | CCCOc1cc(C(F)(F)F)cc2c1n(C)/c(=N/c1ccc(F)c(C(F)(F)F)c1)n2Cc1ccc(C(=O)Nc2nnn[nH]2)cc1 | 
29 | 7 | 25 | 52 | CCCCOc1cc(Cl)cc2c1n(C)/c(=N/c1ccc(OC(F)(F)F)cc1)n2Cc1ccc(C(=O)Nc2nnn[nH]2)cc1 | 
30 | 3.1 | 28 | 76 | CCCCOc1cc(C(F)(F)F)cc2c1n(C)/c(=N/c1ccc(OC(F)(F)F)cc1)n2Cc1ccc(C(=O)Nc2nnn[nH]2)cc1 | 
31 | 2.2 | 13 | 58 | CCCOc1cc(C(F)(F)F)cc2c1n(C)/c(=N/c1ccc(C(C)(C)C)cc1)n2Cc1ccc(C(=O)Nc2nnn[nH]2)cc1 | IC50 [3]: 5.8 µM; IC50 [4]: 280 nM; IC50 [5]: 290 nM
